The subject of data set [1] is normal conscious dogs. The data set can be described thus: Mean arterial pressure after acute oral administration in normal conscious dogs. It is filed as in vivo, dog. Conditions: oral 350 μg/kg, n=6, up to 240 min. The procedure, abridged:
(§1)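 Adult male mongrel dogs (15-20 kg) with a femoral arterial port were fed 100 mEq/day sodium for 5 days, with water ad lib and sling acclimation. On the study day they were fasted and kept 30 min in a sling while conscious. Randomized single oral 350 μg/kg dose (conjugate n=5; unconjugated peptide n=6; vehicle n=6). MAP and blood were taken at baseline and 10–240 min. Plasma hBNP and cGMP were measured by radioimmunoassay. Mean ± SEM; repeated-measures ANOVA with Bonferroni.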

The test system of data set [2] is plasma cGMP. Format: in vivo, dog. Conditions: oral 350 μg/kg; normal conscious dogs; n=6. In short, it runs like this:
as §1

For data set [3] the following is noted: native BNP; quoted in the discussion, no reference given; cited from earlier work.

Regarding “native hBNP: native human B-type natriuretic peptide, 32 amino acid mature form”, the “MAP response throughout the study (in words)” value in data set [1] is on record as “did not change”. The “Plasma cGMP response (in words)” value in data set [2] is listed as “not statistically different from baseline levels”. In addition, the Half life entry in data set [3] is reported as “approximately 20 minutes”.

The values are drawn from article PMC2767302 (Circulation, 2008).
